Active and inactive are the calls of the source. No cut-off for these calls is given here.

This note sets out measurements from ChEMBL document CHEMBL2429851, “New synthesis and tritium labeling of a selective ligand for studying high-affinity γ-hydroxybutyrate (GHB) binding sites” (J Med Chem, 2013).

Series [1] can be described thus: (§1) Displacement of [3H]-3-hydroxycyclopent-1-enecarboxylic acid from GHB binding site in Sprague-Dawley rat cerebral cortex after 1 hr by scintillation counting analysis. It is filed as tissue-based. In a few lines: (§2)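 Rat cerebrocortical membranes incubated with 10 nM [3H]-ligand and competitor over a concentration range. Conditions follow the earlier [3H]NCS-382 protocol. Non-specific binding defined with 1 mM GHB. IC50 taken from inhibition curves. Each experiment run in triplicate, with three additional repeats.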

The nature of series [2]: Radiochemical stability of the compound in aqueous solution of gentisic acid by HPLC analysis. The class given is physicochemical. The conditions noted are these: buffer. Put shortly: (§3)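 [3H]-labelled compound tested for protection against radiolysis in four formulations, including ethanol and aqueous gentisic acid (50 mM), at 1 mCi/mL. Stability followed by HPLC (area%, 245 nm).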

Series [3] in a line: Radiochemical stability of the compound in ethanol at 1 mCi/mL by HPLC analysis. It is filed as physicochemical. In a few lines: as §3
The test system of series [4] is MDCK. Put plainly: Apparent permeability from basolateral to apical side in MDCK cells expressing MDR1. The class given is ADME, cell-based, Canis lupus familiaris. The conditions noted are these: dog.
Series [5] has as its system MDCK. Put plainly: Apparent permeability from apical to basolateral side in MDCK cells expressing MDR1. It is filed as ADME, cell-based, Canis lupus familiaris. The conditions noted are these: dog.
A short description of series [6]: Ratio of drug level in brain to plasma in C57 mouse at 10 mg/kg, po after 30 mins by LC-MS/MS analysis. The class given is ADME, organism-based. The conditions noted are these: read-out: BPR. More on the design: dose 10 mg/kg, route oral. In a few lines:
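Mice dosed orally at 10 mg/kg, a single acute dose. Brain and plasma sampled 30 minutes after dosing, and the brain-to-plasma concentration ratio calculated.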

The species entered for series [7] is Rattus norvegicus. Conditions: Sprague-Dawley, Cerebral cortex, at 100 µM.
For series [8], the species on record is Rattus norvegicus. Conditions: Sprague-Dawley, Cerebral cortex, at 1 mM.
For series [9], the species on record is Rattus norvegicus. The description is as §1. It is filed as tissue-based. Put shortly: as §2
Series [10] in a line: Chemical stability of the compound in Milli-Q water at -30 degC by HPLC analysis. It is filed as physicochemical. The conditions noted are these: buffer. In a few lines: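 HPLC purity tracking (area%, 245 nm) of the compound dissolved at 2 mg/mL in MilliQ water (pH 3.5). Stored at −30±2°C and also at room temperature, sampled over time (days to over a year).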
A short description of series [11]: Displacement of [3H]NCS-382 from GHB binding site in Sprague-Dawley rat brain synaptic membranes after 1 hr by scintillation counting analysis. It is filed as cell membranes, Membrane. On the technique in general: In a radioligand displacement assay an active substance lowers the binding of a labelled ligand.

On to `O=C([O-])C1=CC(O)CC1.[Na+]` (stereo not given), for which, in series [1], the IC50 – broadly, the concentration that gives 50% inhibition – amounted to 116 nM and the pIC50 (as a rule, the IC50 on a negative log10 scale, so that one unit is a factor of ten) turned out to be 6.93.
Turning to `[3H]C1(O)C=C(C(=O)O)CC1` (stereo not given), the Stability entry in [2] and in series [3] was “Stable” each time.
For the molecule `O=C(O)/C=C1\CCCc2ccccc2C1O` (stereo not given), the permeability entry in series [4] and in series [5] was “impermeable” in each case. Further, in [6], the Kp at 0.5 h is 0.38. For the same molecule, in series [7], the inhibition result was “Active”.
Turning to `COc1ccc(-c2ccc(=N)n(CCCC(=O)O)n2)cc1`, the inhibition entry in series [7] was “Active”.
Take `NCC(CC(=O)O)c1ccc(Cl)cc1` (stereo not given): in series [8], the inhibition entry is “inactive”.
As to `O=C(O)C1=CC(O)CC1` (stereo not given), in [9], the inhibition entry was “Dose-dependent effect”.
As to `O=C(O)C1=CC(O)CC1` (racemic) [listing 1 of 2 here], the permeability result in [4] is given as “impermeable”. Also, in [5], the permeability entry is listed as “impermeable”. For the same molecule, the Kp at 0.5 h in series [6] was determined as 0.37. In [1], this molecule had a half-maximal inhibitory concentration (IC50) of 73 nM and a pIC50 of 7.14. Also, the Stability in [10] was 16 months. The Ki (commonly a measure of affinity in units of concentration, obtained from inhibition or displacement) in series [11] was determined as 160 nM.
As to `O=C(O)C1=CC(O)CC1` (racemic) [listing 2 of 2 here], in [9], the inhibition entry was “Dose-dependent effect”.
As for `O=C(O)CCCO` [OXYBATE], the permeability entry in [4] is reported as “impermeable”. In addition, in series [5], the permeability entry was “impermeable”. Also, in series [6], the Kp at 0.5 h was found to be 0.2. In [1], this molecule came in with a half-maximal inhibitory concentration (IC50) of 1140 nM and a negative logarithm of the IC50 (pIC50) of 5.94. The inhibition entry in series [9] is “Dose-dependent effect”.
